# Measured values published in paper PMC6851555 (Diabetes, Obesity & Metabolism, 2019).
# Columns and labels:
# [1] = biological target: T1, PPARγ ligand-binding domain (LBD) (Homo sapiens, UniProt P37231); assay: PPARγLBD-Gal4-luciferase reporter transactivation assay; assay type: cell-based; details: 20 μmol/L GW9662, 10 μmol/L YR4-42; Figure 1H
# T1 sequence (P37231 204-505): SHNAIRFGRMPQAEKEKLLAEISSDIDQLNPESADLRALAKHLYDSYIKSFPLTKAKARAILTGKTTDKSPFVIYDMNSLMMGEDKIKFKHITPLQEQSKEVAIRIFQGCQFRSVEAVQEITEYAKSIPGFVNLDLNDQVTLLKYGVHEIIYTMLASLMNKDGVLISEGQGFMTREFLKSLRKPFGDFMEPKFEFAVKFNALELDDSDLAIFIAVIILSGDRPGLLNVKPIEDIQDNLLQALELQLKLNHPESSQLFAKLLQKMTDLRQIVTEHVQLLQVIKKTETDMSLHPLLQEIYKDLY
# DIO-C57BL/6J mice = assay: In vivo pharmacological evaluation in diet-induced obese mice; parameters: species or system mouse; details: YR4-42 50 mg/kg
# In short: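 Male C57BL/6J mice (6 weeks old) on 60%-fat diet for 10 weeks, continued throughout; 16-week-old DIO mice randomised, n = 12/group, gavaged 38 days with 0.5% CMC-Na vehicle, pioglitazone 25 mg/kg or test compound 50 mg/kg; chow-fed vehicle controls. Body weight every 2 days; insulin tolerance test day 14 (AUC); day 38 liver weighed, TG/TC/FFA by kits normalised to tissue weight; mean ± SEM.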
SMILES,effect of antagonist on PPARγ transactivation induced by YR4-42 [1],"hepatic TG, total cholesterol and FFA (DIO-C57BL/6J mice; 38th day, pioglitazone 25 mg/kg oral, Figure 3K-M)","body weight of DIO mice (DIO-C57BL/6J mice; oral gavage 38 days, pioglitazone 25 mg/kg, Figure 3A,B)"
O=C(Nc1ccccc1)c1cc([N+](=O)[O-])ccc1Cl [GW9662],inhibited,–,–
CCc1ccc(CCOc2ccc(CC3SC(=O)NC3=O)cc2)nc1 (stereo not drawn) [pioglitazone],–,increased,further enhanced weight gain
